From ChEMBL document CHEMBL4732044, “Discovery of a promising agent IQZ23 for the treatment of obesity and related metabolic disorders” (Eur J Med Chem, 2020) come the findings set out here.

Converted amounts (≈) assume the structure as drawn. The source made the active and inactive calls. No cut-off for these calls is given here.

Data set [1] in a line: Cmax in Sprague-Dawley rat at 5 mg/kg, po up to 24 hrs by LC-MS/MS analysis. The format is ADME, organism-based. Also on record: route oral, dose 5 mg/kg, time <=24. To be noted: in vivo. An outline of the steps:
(§1)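 Male SD rats (180–220 g, n = 3) received compound in ethanol/saline (5:95), either intravenously at 2 mg/kg or intragastrically at 5 mg/kg. Plasma was sampled at 0, 0.5, 1, 2, 4, 8, 12 and 24 h. Concentrations were measured by LC-MS/MS, and PK parameters were calculated from the concentration–time data.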

In data set [2] the test system is 3T3-L1. The experiment in a line: Activation of AMPK pathway in mouse 3T3-L1 cells assessed as increase in number of mitochondria copy at 1 uM after 24 hrs in presence of compound C by mito-tracker staining based Confocal microscopic method. An outline of the steps:
(§2)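 3T3-L1 cells grown in DMEM with 10% FBS at 37 °C and 5% CO2. After treatment, cells were stained for 30 min at 37 °C in the dark with 1 µM Mito-Tracker plus Hoechst 33342 (1:1000) and imaged by confocal microscopy (excitation 633 and 405 nm). Mitochondrial copy number was also taken as the mtDNA/nDNA ratio by PCR (cytochrome C versus 18S rRNA).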

Data set [3] deals with 3T3-L1. The experiment in a line: Lipid lowering activity in mouse 3T3-L1 cells assessed as reduction in adipogenic cocktail-induced triglyceride levels at 1 uM incubated for 6 days by GPO-POD assay relative to control. Type of data set: functional. Also on record: scale not given: the % may be the effect or the level left. To be noted: time 6 day. An outline of the steps: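 Confluent 3T3-L1 cells were treated from day 0 in cocktail (IBMX, dexamethasone, insulin) for 3 days, then re-dosed in insulin medium for 3 more days. For dose–response, concentrations were 0–10 µM (0.01, 0.1, 0.3, 1, 3, 10). On day 6, cells were lysed in 0.2% Triton X-100 and TG was measured by GPO-POD and normalized to BCA protein as % of control. EC50 was fitted from the dose–response. N = 4.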

Data set [4] in a line: Oral bioavailability in Sprague-Dawley rat at 5 mg/kg up to 24 hrs by LC-MS/MS analysis. To be noted: in vivo. The format is ADME, organism-based. Put shortly:
as §1

Data set [5] is described as follows: Half life in Sprague-Dawley rat at 5 mg/kg, po up to 24 hrs by LC-MS/MS analysis. Type of data set: ADME, organism-based. To be noted: in vivo. Put shortly: as §1
Data set [6] in a line: Intrinsic clearance in Sprague-Dawley rat liver microsomes assessed as rate constant […] up to 60 mins in presence of NADPH by LC-MS/MS analysis. Type of data set: ADME, Microsome. To be noted: read-out: CLH.
A short description of data set [7]: AUC(0 to infinity) in Sprague-Dawley rat at 5 mg/kg, po up to 24 hrs by LC-MS/MS analysis. Type of data set: ADME, organism-based. Also on record: route oral, dose 5 mg/kg, time <=24. Conditions: in vivo. Put shortly: (§3)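 Male Sprague-Dawley rats (180-220 g, n = 3) were dosed intragastrically at 5 mg/kg in ethanol/saline (5:95). Plasma was collected at 0, 30 min, 1, 2, 4, 8, 12 and 24 h post-dose and quantified by LC-MS/MS. Pharmacokinetic parameters were derived from the plasma concentration-time profile.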

The nature of data set [8]: Aqueous solubility in PBS buffer at pH 7.4 after 24 hrs. The format is physicochemical.
In data set [9] the test system is 3T3-L1. The experiment in a line: Activation of AMPK pathway in adipogenic cocktail-induced mouse 3T3-L1 cells assessed as increase in phosphorylation AMPKalpha at Thr172 residue at 0.01 to 1 uM after 24 hrs by Western blot analysis. To be noted: filed as activator, dose 0.01-1 µM. The format is cell-based. Put shortly: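 Confluent 3T3-L1 pre-adipocytes exposed to adipogenic cocktail for 24 h with or without compound (0, 0.01, 0.1, 1 µM); DMSO vehicle. Lysates analysed by SDS-PAGE/Western blot for pAMPKα (Thr-172), normalized to actin, Ctrl set as 1. N = 4 independent experiments.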

Data set [10] is described as follows: AUC(0 to t) in Sprague-Dawley rat at 5 mg/kg, po up to 24 hrs by LC-MS/MS analysis. Type of data set: ADME, organism-based. Also on record: route oral, dose 5 mg/kg, time <=24. To be noted: in vivo. An outline of the steps:
as §3

The nature of data set [11]: MRT(0 to infinity) in Sprague-Dawley rat at 5 mg/kg, po up to 24 hrs by LC-MS/MS analysis. Type of data set: ADME, organism-based. To be noted: in vivo. Put shortly:
as §1

The nature of data set [12]: Stability in Sprague-Dawley rat liver microsomes assessed as remaining compound […] up to 60 mins in presence of NADPH by LC-MS/MS analysis. Type of data set: ADME, Microsome. Conditions: read-out: Stabilty.
The nature of data set [13]: Tmax in Sprague-Dawley rat at 5 mg/kg, po up to 24 hrs by LC-MS/MS analysis. Type of data set: ADME, organism-based. Conditions: in vivo. An outline of the steps: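 Male Sprague-Dawley rats (180-220 g, n = 3) were dosed intragastrically at 5 mg/kg in ethanol/saline (5:95); a separate iv arm received 2 mg/kg. Blood was drawn at 0, 30 min, 1, 2, 4, 8, 12 and 24 h and centrifuged to obtain plasma. Drug levels were measured by LC-MS/MS, and pharmacokinetic parameters were calculated from the concentration–time data.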

For data set [14], the system named is 3T3-L1. The data set can be described thus: Inhibition of mouse 3T3-L1 cells adipocyte differentiation assessed as reduction in adipogenic cocktail-induced C/EBPbeta mRNA expression after 24 hrs by RT-qPCR analysis. To be noted: dose 0.01-1 µM. Type of data set: functional, cell-based. An outline of the steps:
(§4)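 Confluent 3T3-L1 preadipocytes received differentiation cocktail (0.5 mM IBMX, 100 ng/mL dexamethasone, 2 µg/mL insulin) with compound (0.01–1 µM; metformin 1 mM) for 24 h. mRNA was measured by SYBR Green RT-qPCR (30 cycles), normalized to β-actin, with the differentiated control set to 1. N = 4 independent experiments.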

Data set [15] is described as follows: Effect on total AKT level in mouse C2C12 cells at 1 uM after 6 hrs by Western blot analysis. Type of data set: ADME, cell-based. Conditions: c2c12, 6 h.
Data set [16] relates to 3T3-L1. The experiment in a line: Activation of AMPK pathway in mouse 3T3-L1 cells assessed as increase in number of mitochondria copy at 1 uM after 24 hrs by mito-tracker staining based Confocal microscopic method. Conditions: filed as activator. An outline of the steps:
as §2

Data set [17] concerns 3T3-L1. The data set can be described thus: Inhibition of mouse 3T3-L1 cells adipocyte differentiation assessed as reduction in adipogenic cocktail-induced C/EBPalpha mRNA expression after 24 hrs by RT-qPCR analysis. Type of data set: functional, cell-based. To be noted: dose 0.01-1 µM. Put shortly: as §4
Data set [18] has as its system 3T3-L1. The experiment in a line: Activation of AMPK pathway in mouse 3T3-L1 cells assessed as increase in oxygen consumption at 1 uM after 5 to 10 mins by XF-96 cell analyzer method. The format is cell-based. Conditions: filed as activator, time 5-10 min. Put shortly: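 3T3-L1 cells seeded in quintuplicate at 5000 cells/well in an XF-96 plate. Equilibrated in assay medium at 37 °C for 30 min. Baseline OCR measured over 3–5 min, then compound injected to final concentration and OCR measured at set time points. Cell number counted at end.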

In data set [19] the target is RAC-alpha serine/threonine-protein kinase (Mus musculus) (UniProt P31750). The experiment in a line: Activation of AKT in mouse C2C12 cells assessed as AKT phosphorylation at […] 308 residue at 1 uM after 6 hrs by Western blot analysis. The format is cell-based. Put shortly: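 C2C12 myoblasts kept in DMEM with 10% FBS and 1% penicillin/streptomycin at 37 °C under 5% CO2.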

Data set [20] can be described thus: Half life in Sprague-Dawley rat liver microsomes assessed as rate constant […] up to 60 mins in presence of NADPH by LC-MS/MS analysis. The format is ADME, Microsome.
Data set [21] concerns 3T3-L1. The experiment in a line: Inhibition of mouse 3T3-L1 cells adipocyte differentiation assessed as reduction in adipogenic cocktail-induced C/EBPdelta mRNA expression after 24 hrs by RT-qPCR analysis. Type of data set: functional, cell-based. To be noted: dose 0.01-1 µM. Put shortly: as §4
Data set [22] has as its system 3T3-L1. The data set can be described thus: Inhibition of mouse 3T3-L1 cells adipocyte differentiation assessed as reduction in adipogenic cocktail-induced PPARgamma mRNA expression after 24 hrs by RT-qPCR analysis. The format is functional, cell-based. To be noted: dose 0.01-1 µM. An outline of the steps: as §4

Sequence of RAC-alpha serine/threonine-protein kinase (Mus musculus) (P31750 whole entry): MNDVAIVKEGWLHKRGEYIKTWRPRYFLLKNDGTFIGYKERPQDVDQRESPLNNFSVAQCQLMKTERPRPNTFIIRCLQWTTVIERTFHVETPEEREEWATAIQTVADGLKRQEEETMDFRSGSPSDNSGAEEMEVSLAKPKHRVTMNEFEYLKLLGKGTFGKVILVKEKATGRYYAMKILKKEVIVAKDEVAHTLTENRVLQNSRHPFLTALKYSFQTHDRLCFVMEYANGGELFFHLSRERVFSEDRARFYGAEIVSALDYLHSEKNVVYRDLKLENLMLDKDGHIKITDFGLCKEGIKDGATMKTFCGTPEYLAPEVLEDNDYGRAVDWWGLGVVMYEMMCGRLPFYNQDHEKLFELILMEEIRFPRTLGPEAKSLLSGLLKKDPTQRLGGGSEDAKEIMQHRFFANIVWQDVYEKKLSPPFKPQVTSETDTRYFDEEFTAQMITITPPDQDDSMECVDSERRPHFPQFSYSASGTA

Molecule `COc1ccc2[nH]c(-c3nc(NCCCCN4CCCC4)c4ccccc4n3)c(C=O)c2c1` came in with a Cmax in [1] of 0.0371 µg/mL. For the same molecule, the result in data set [2] and in data set [19] was inactive. The Activity entry is recorded as “>=50%” in data set [3] and “Non-Toxic” in data set [15]. Also, in [4], the bioavailability was 48.6%. The values for the half-life in data set [5] and in data set [20] were 4.2 h and 3.12 h, respectively. Besides, the microsomal CLint in data set [6] turned out to be 3.7 µL/min/mg. In [7], this molecule gave an AUC(0-inf) of 0.384 µg·h/mL. In [8], the solubility at 24 h is 0.0733 mg/mL (≈ 165 µM). Besides, the outcome in data set [9], in data set [16] and in [18] was Active. Also, the exposure AUC(0-t) at 24 h in [10] came to 0.374 µg·h/mL. In [11], the mean residence time MRT inf was found to be 7.5 h. Also, in data set [12], the remaining at 1 h worked out at 80.7%. Besides, in [13], the time of peak concentration (Tmax) worked out at 4 h. The inhibition entry in data set [14], in data set [17], in data set [21] and in [22] was “Dose-dependent effect” in each case.
As to `CN(C)CCCNc1nc(-c2[nH]c3ccccc3c2C=O)nc2ccccc12`, the highest concentration (Cmax) in data set [1] worked out at 0.0238 µg/mL. The result in data set [2] and in [19] was inactive. Further, the Activity is on record as 79.2% in data set [3] and “Non-Toxic” in [15]. In [4], the bioavailability was 43.8%. Moreover, the half-life in data set [5] was 5.1 h; in data set [20], 2.18 h. Moreover, the microsomal CLint in [6] was 6.3 µL/min/mg. Moreover, the area under the curve AUC(0-inf) in data set [7] was 0.294 µg·h/mL. The solubility at 24 h in data set [8] was 0.0411 mg/mL (≈ 110 µM). The outcome in data set [9], in data set [16] and in [18] was Active. This molecule also came in with an AUC(0-t) at 24 h in data set [10] of 0.247 µg·h/mL. This molecule had an MRT inf in data set [11] of 9.62 h. The remaining at 1 h in [12] amounted to 71%. For the same molecule, the Tmax in data set [13] came out at 4.7 h. The inhibition entry in data set [14], in data set [17], in [21] and in data set [22] was “Dose-dependent effect” each time.
